{
  "source": "PubChem BioAssay AID624055",
  "about": "(Southern Research Specialized Biocontainment Screening …, 2012)",
  "note": "Values joined by “and” are separate entries in the source; they are usually repeats but may differ in a detail not shown here. Identical values can stand only once. Active and inactive are the calls of the source.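 Rule for the calls: active = compounds specific to the target that block phage lysis by more than 30% when retested across doses; inactive = the rest, not confirmed on retesting.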",
  "data": [
    {"test_system": "E. coli EV36 T7 phage lysis, OD600", "assay": "capsule biogenesis inhibitors via T7 lysis, dose response, EV36 K1 hybrid, OD600, round 6 (AID 624055)", "conditions": "not given", "in_short": "(§1)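 Material: Escherichia coli EV36, a K1:K-12 hybrid strain | Input: Overnight culture at 1:100 dilution | Detection: Absorbance at 600 nm | Measure: Inhibition of phage lysis by OD600 | Compound: Two-fold serial compound dilution series, 1% DMSO final | Incubation: 1.5 h compound pre-exposure, 3 h post-infection | Probe or stimulus: T7 phage infection after compound pre-exposure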", "units": {"IC50": "µM"}, "values": [
      {"smiles": "O=C(O)c1sc(-c2ccc(OCCCC(F)(F)F)cc2)cc1NC(=O)c1c(F)cc(F)cc1F", "IC50": "< 6.25"},
      {"smiles": "O=C(O)c1sc(-c2ccc(OCCCC(F)(F)F)cc2)cc1NC(=O)c1c(F)cccc1F", "IC50": "< 6.25"},
      {"smiles": "CCOc1ccc(-c2cc(NC(=O)c3c(F)cc(F)cc3F)c(C(=O)O)s2)cc1", "IC50": "< 6.25"},
      {"smiles": "CCOc1ccc(-c2cc(NC(=O)c3c(F)cccc3F)c(C(=O)O)s2)cc1", "IC50": "< 6.25"},
      {"smiles": "O=C(Nc1cc(-c2ccc(OCCC(F)(F)F)cc2)sc1C(=O)O)c1ccc(Br)o1", "IC50": "< 6.25"},
      {"smiles": "O=C(Nc1cc(-c2ccc(OC(F)(F)F)cc2)sc1C(=O)O)c1ccc(Br)o1", "IC50": "< 6.25"},
      {"smiles": "O=C(O)c1sc(-c2ccc(OCC(F)(F)F)cc2)cc1NC(=O)c1c(F)cc(F)cc1F", "IC50": "< 6.25"},
      {"smiles": "CCCc1ccc(-c2cc(NC(=O)c3cc(Br)c(Br)o3)c(C(=O)O)s2)cc1", "IC50": "< 6.25"},
      {"smiles": "O=C(Nc1ccncc1)c1ccc2ncsc2c1", "IC50": "< 6.25"},
      {"smiles": "O=C(O)c1sc(-c2ccc(OCC(F)(F)F)cc2)cc1NC(=O)c1c(F)cccc1F", "IC50": "< 6.25"},
      {"smiles": "O=C(O)c1sc(-c2ccc(OCCC(F)(F)F)cc2)cc1NC(=O)c1c(F)cccc1F", "IC50": "< 6.25"},
      {"smiles": "O=C(O)c1sc(-c2ccc(OCCC(F)(F)F)cc2)cc1NC(=O)c1c(F)cc(F)cc1F", "IC50": "< 6.25"},
      {"smiles": "CCCOc1ccc(-c2cc(NC(=O)c3c(F)cc(F)cc3F)c(C(=O)O)s2)cc1", "IC50": "< 6.25"},
      {"smiles": "CCCc1ccc(-c2cc(NC(=O)c3c(F)cccc3F)c(C(=O)O)s2)cc1", "IC50": "< 6.25"},
      {"smiles": "O=C(Nc1cc(-c2ccc(OCC(F)(F)F)cc2)sc1C(=O)O)c1ccc(Br)o1", "IC50": "< 6.25"},
      {"smiles": "CCCc1ccc(-c2cc(NC(=O)c3ccc(Br)o3)c(C(=O)O)s2)cc1", "IC50": "< 6.25"},
      {"smiles": "CCCc1ccc(-c2cc(NC(=O)c3c(F)cc(F)cc3F)c(C(=O)O)s2)cc1", "IC50": "< 6.25"},
      {"smiles": "CCCCOc1ccc(-c2cc(NC(=O)c3c(F)cc(F)cc3F)c(C(=O)O)s2)cc1", "IC50": "< 6.25"},
      {"smiles": "CCCCOc1ccc(-c2cc(NC(=O)c3c(F)cccc3F)c(C(=O)O)s2)cc1", "IC50": "< 6.25"},
      {"smiles": "COc1ccc2nc(NC(=O)c3ccc(Br)s3)sc2c1", "IC50": "< 0.21"},
      {"smiles": "CCCCOc1ccc(-c2cc(NC(=O)c3cc(Br)c(Br)o3)c(C(=O)O)s2)cc1", "IC50": "< 6.25"},
      {"smiles": "O=C(O)c1sc(-c2ccc(OC(F)(F)F)cc2)cc1NC(=O)c1c(F)cccc1F", "IC50": "< 6.25"},
      {"smiles": "CCCCOc1ccc(-c2cc(NC(=O)c3ccc(Br)o3)c(C(=O)O)s2)cc1", "IC50": "< 6.25"},
      {"smiles": "O=C(Nc1cc(-c2ccc(OCCCC(F)(F)F)cc2)sc1C(=O)O)c1ccc(Br)o1", "IC50": "< 6.25"},
      {"smiles": "[N-]=[N+]=NCCOc1ccc(-c2cc(NC(=O)c3c(F)cccc3F)c(C(=O)O)s2)cc1", "IC50": "< 6.25"},
      {"smiles": "CCOc1ccc(-c2cc(NC(=O)c3c(F)cccc3C(F)(F)F)c(C(=O)O)s2)cc1", "IC50": "< 6.25"}
    ]},
    {"test_system": "not listed separately", "assay": "capsule biogenesis inhibitors via T7 lysis, dose response, EV36 K1 hybrid, OD600, round 6 (AID 624055)", "conditions": "E. coli EV36 T7 phage lysis, OD600; at 50 µM (top of the series)", "in_short": "as §1", "values": [
      {"smiles": "CC(C)(C)c1ccc(-c2cc(NC(=O)c3ccc(Br)s3)c(C(=O)O)s2)cc1", "phage lysis inhibition": "-10.5% (inactive)"},
      {"smiles": "COc1cc2sc(NC(=O)c3ccc(Br)s3)nc2cc1F", "phage lysis inhibition": "-13% (inactive)"},
      {"smiles": "O=C(Nc1ccncc1)c1ccc2ncsc2c1", "phage lysis inhibition": "121% (inactive)"},
      {"smiles": "O=C(Nc1cc(-c2ccc(OCCCC(F)(F)F)cc2)sc1C(=O)O)c1cc(Br)c(Br)o1", "phage lysis inhibition": "-18.4% (inactive) and -21% (inactive)"},
      {"smiles": "O=C(Nc1cc(-c2ccc(OC(F)(F)F)cc2)sc1C(=O)O)c1cc2ccccc2o1", "phage lysis inhibition": "-11.1% (inactive)"},
      {"smiles": "O=C(NC1CCNCC1)c1ccc2ncsc2c1", "phage lysis inhibition": "135% (inactive)"},
      {"smiles": "O=C(NCc1ccncc1)c1ccc2ncsc2c1", "phage lysis inhibition": "128% (inactive)"},
      {"smiles": "O=C(NCCc1ccncc1)c1ccc2ncsc2c1", "phage lysis inhibition": "127% (inactive)"},
      {"smiles": "O=C(Nc1cc(-c2ccc(OC(F)(F)F)cc2)sc1C(=O)O)c1cccc(F)c1", "phage lysis inhibition": "-12.3% (inactive)"}
    ]}
  ]
}
